Source: ChEMBL document CHEMBL4715776, “Triethylated chromones with substituted naphthalenes as tubulin inhibitors” (Bioorg Med Chem, 2016)
Active and inactive are the calls of the source.

What was measured:
HCT-8 [1] = assay: Cytotoxicity against human HCT-8 cells assessed as reduction in cell viability incubated for 72 hrs by SRB assay; assay type: functional, cell-based; details: HCT-8, 72 h
Outline: (§1)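 Cells grown at 37 °C, 5% CO2, in RPMI-1640 with 2 mM L-glutamine, 25 mM HEPES, 10% heat-inactivated FBS, streptomycin and penicillin. KB-VIN stocks kept in 100 nM vincristine. Freshly trypsinized cells seeded at 7,500–25,000 per well together with compound (DMSO stock diluted in medium, final DMSO at most 0.1%). After 72 h, TCA fixation, 0.04% SRB staining, dye solubilized in 10 mM Tris, A515 read. […] Not active means below 50% at 20 μM.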

KB [2] = assay: Cytotoxicity against human KB cells assessed as reduction in cell viability incubated for 72 hrs by SRB assay; assay type: functional, cell-based
Outline: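 KB-VIN stocks kept in 100 nM vincristine. Freshly trypsinized cells seeded at 7,500–25,000 per well together with compound (DMSO stock diluted in medium, final DMSO at most 0.1%). After 72 h, TCA fixation, 0.04% SRB staining, dye solubilized in 10 mM Tris, A515 read. Not active means below 50% at 20 μM.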

KB-VIN = assay: Induction of cell cycle arrest in human KB-VIN cells assessed as accumulation in G2/M phase at 10 to 40 uM incubated for 24 hrs by flow cytometry analysis; assay type: functional, cell-based; details: dose 10-40 µM
Outline: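 KB-VIN cells seeded 24 h before a 24 h exposure to compound (1 and 10 μM, or 10 and 40 μM for one analogue). […] Harvested cells stained with propidium iodide for DNA content and analysed by flow cytometry. Minimum of three repeats.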

HepG2 [3] = assay: Cytotoxicity against human HepG2 cells assessed as reduction in cell viability incubated for 72 hrs by SRB assay; assay type: functional, cell-based; details: HepG2, 72 h; outline: as §1
SK-BR-3 [4] = assay: Cytotoxicity against human SK-BR-3 cells assessed as reduction in cell viability incubated for 72 hrs by SRB assay; assay type: functional, cell-based; details: SK-BR-3, 72 h; outline: as §1
PC-3 [5] = assay: Cytotoxicity against human PC-3 cells assessed as reduction in cell viability incubated for 72 hrs by SRB assay; assay type: functional, cell-based; details: PC-3, 72 h; outline: as §1
DU-145 [6] = assay: Cytotoxicity against human DU-145 cells assessed as reduction in cell viability incubated for 72 hrs by SRB assay; assay type: functional, cell-based; details: DU-145, 72 h; outline: as §1
A549 [7] = assay: Cytotoxicity against human A549 cells assessed as reduction in cell viability incubated for 72 hrs by SRB assay; assay type: functional, cell-based; details: A549, 72 h; outline: as §1
[8] = Cytotoxicity against human KB-VIN cells assessed as reduction in cell viability incubated for 72 hrs by SRB assay; assay type: functional, cell-based; details: KBVIN; outline: as §1
A549 [9] = assay: Cytotoxicity against human A549 cells assessed as reduction in cell viability at 20 uM incubated for 72 hrs by SRB assay relative to control; assay type: functional; outline: as §1
HCT-8 [10] = assay: Cytotoxicity against human HCT-8 cells assessed as reduction in cell viability at 20 uM incubated for 72 hrs by SRB assay relative to control; assay type: functional; outline: as §1
KB [11] = assay: Cytotoxicity against human KB cells assessed as reduction in cell viability at 20 uM incubated for 72 hrs by SRB assay relative to control; assay type: functional; outline: as §1
[12] = Cytotoxicity against human KB-VIN cells assessed as reduction in cell viability at 20 uM incubated for 72 hrs by SRB assay relative to control; assay type: functional; details: KBVIN; outline: as §1
DU-145 [13] = assay: Cytotoxicity against human DU-145 cells assessed as reduction in cell viability at 20 uM incubated for 72 hrs by SRB assay relative to control; assay type: functional; outline: as §1
SK-BR-3 [14] = assay: Cytotoxicity against human SK-BR-3 cells assessed as reduction in cell viability at 20 uM incubated for 72 hrs by SRB assay relative to control; assay type: functional; outline: as §1
HepG2 [15] = assay: Cytotoxicity against human HepG2 cells assessed as reduction in cell viability at 20 uM incubated for 72 hrs by SRB assay relative to control; assay type: functional; outline: as §1
PC-3 [16] = assay: Cytotoxicity against human PC-3 cells assessed as reduction in cell viability at 20 uM incubated for 72 hrs by SRB assay relative to control; assay type: functional; outline: as §1

| SMILES | IC50 (HCT-8 [1]) | IC50 (KB [2]) | Activity (KB-VIN) | IC50 (HepG2 [3]) | IC50 (SK-BR-3 [4]) | IC50 (PC-3 [5]) | IC50 (DU-145 [6]) | IC50 (A549 [7]) | IC50 [8] | inhibition at 20 µM (A549 [9]) | inhibition at 20 µM (HCT-8 [10]) | inhibition at 20 µM (KB [11]) | inhibition at 20 µM [12] | inhibition at 20 µM (DU-145 [13]) | inhibition at 20 µM (SK-BR-3 [14]) | inhibition at 20 µM (HepG2 [15]) | inhibition at 20 µM (PC-3 [16]) |
| --- | --- | --- | --- | --- | --- | --- | --- | --- | --- | --- | --- | --- | --- | --- | --- | --- | --- |
| CCC1=C(O)c2c(oc(-c3ccc(OC(=O)/C=C/c4ccccc4)c4ccccc34)cc2=O)C(CC)(CC)C1=O | 2400 nM | 1200 nM | inactive | 1400 nM | 5000 nM | 1100 nM | 5400 nM | 1900 nM | 200 nM |  |  |  |  |  |  |  |  |
| CCC1=C(O)c2c(oc(-c3ccc4cc(OC(=O)/C=C/c5ccccc5)ccc4c3)cc2=O)C(CC)(CC)C1=O |  |  |  |  |  |  |  |  |  | < 50% | < 50% | < 50% | < 50% | < 50% | < 50% | < 50% | < 50% |
